Results on four compounds are retold here after ChEMBL document CHEMBL2021862, “5-imino-1,2,4-thiadiazoles: first small molecules as substrate competitive inhibitors of glycogen synthase kinase 3” (J Med Chem, 2012).

Activity calls are given as the source filed them. The calls are words filed in the database; no cut-off is given here.

Data set [1] has as its target T1, Glycogen synthase kinase-3 beta (Homo sapiens, UniProt P49841). Nature of the data set: Inhibition of human recombinant GSK3beta at 10 uM after 30 mins by luminescence assay in presence of ATP. The method in brief:
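Human recombinant GSK-3β (20 ng) with prephosphorylated polypeptide substrate 25 μM and ATP 1 μM in 50 mM HEPES pH 7.5, 1 mM EDTA, 1 mM EGTA, 15 mM Mg acetate. Final DMSO ≤1%. Incubated 30 min at 30 °C, stopped with Kinase-Glo reagent, and luminescence read after 10 min. Inhibition is relative to the no-inhibitor maximum. IC50 is the concentration giving 50% activity loss.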
Target sequence in this assay (P49841 whole entry, looked up): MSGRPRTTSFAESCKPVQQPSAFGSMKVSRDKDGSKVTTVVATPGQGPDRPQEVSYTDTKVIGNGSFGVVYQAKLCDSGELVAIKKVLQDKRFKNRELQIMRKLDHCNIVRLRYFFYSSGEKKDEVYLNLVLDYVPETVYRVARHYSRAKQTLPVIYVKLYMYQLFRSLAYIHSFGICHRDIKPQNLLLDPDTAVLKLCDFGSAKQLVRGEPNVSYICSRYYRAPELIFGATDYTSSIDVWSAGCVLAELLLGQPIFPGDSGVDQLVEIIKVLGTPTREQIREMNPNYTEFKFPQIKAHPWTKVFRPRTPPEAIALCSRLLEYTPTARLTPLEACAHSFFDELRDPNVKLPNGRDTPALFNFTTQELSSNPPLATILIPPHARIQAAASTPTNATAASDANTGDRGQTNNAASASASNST

Data set [2] addresses T1, Glycogen synthase kinase-3 beta. In words: Non-competitive inhibition of human recombinant GSK3beta at 10 uM after 30 mins by Michaelis-Menten equation in presence of 1 to 50 uM ATP. The following applies: 0.4 to 2 uM, in the assay text read “at 0.4 to 2 uM” for “at 10 uM”. The method in brief:
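Double-reciprocal kinetics on GSK-3β using the ADP-Glo kinase assay. ATP was varied from 1 to 50 μM and inhibitor from 0.4 to 2 μM, with GS-2 fixed at 12.5 μM. Each point is the mean of two experiments, each run in duplicate.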
Target sequence in this assay (P49841 whole entry, looked up): as above

The test system of a further data set is Astrocyte. In words: Neuroprotective activity in rat astrocytes assessed as decrease in LPS-induced nitrite production at 28 to 52 ug/ml after 24 hrs administered 1 hr before LPS challenge by Griess method. Type of data set: functional, cell-based. Put shortly:
(§1)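 Astrocytes and microglia were from neonatal (P2) rat cortex, separated by shaking; microglia received 10 ng/mL GM-CSF. Purity >98% (OX42/GFAP). Cells were pretreated 1 h with compound, then given LPS for 24 h. Supernatant was mixed 1:1 with Griess reagent, left 15 min at room temperature, and absorbance read at 492/540 nm.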

The test system of the next data set is Microglia. Nature of the data set: Neuroprotective activity in rat microglia cells assessed as decrease in LPS-induced nitrite production at 28 to 52 ug/ml after 24 hrs administered 1 hr before LPS challenge by Griess method. In kind it is functional, cell-based. The method in brief: as §1
(In general: The Griess reaction detects nitrite, a stable product of nitric oxide.)

Another data set concerns Cortical neurone. Nature of the data set: Neuroprotective activity in rat cortical neurons assessed as decrease in LPS-induced nitrite production at 28 to 52 ug/ml after 24 hrs administered 1 hr before LPS challenge by Griess method. In kind it is functional. The method in brief:
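Cortical neurons from E18 rats were grown in Neurobasal/B-27 at 37 °C, 5% CO2 for 1 week. They were pretreated 1 h with compound, then exposed to supernatant from LPS-stimulated microglia. After 24 h, nitrite in the medium was measured by Griess reaction (equal volume reagent, 15 min room temperature, absorbance 492/540 nm).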

In a further data set the test system is NSC. In words: Neurogenic activity in rat hippocampal NSC assessed as increase in beta-tubulin after 24 hrs by DAPI staining-based immunocytometric analysis. Type of data set: functional, cell-based. The following applies: Hippocampus. Put shortly:
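Neurospheres from adult rat hippocampus were expanded in DMEM/F12 with EGF and FGF (10 ng/mL each) and B27, and treated with compound. Spheres were plated on poly-L-lysine without growth factors. Cells were fixed in 4% paraformaldehyde, permeabilized with 0.1% Triton X-100, stained with anti-β-tubulin (Tuj1) and an Alexa secondary, counterstained with DAPI, and imaged by confocal microscopy.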

Data set [3] deals with T1, Glycogen synthase kinase-3 beta. Nature of the data set: Competitive inhibition of human recombinant GSK3beta at 0.5 to 2.5 uM after 30 mins by Michaelis-Menten equation in presence of 1 uM ATP.
Target sequence in this assay (P49841 whole entry, looked up): as above
For data set [4] the target is unchanged. In words: Competitive inhibition of human recombinant GSK3beta at 12.5 to 100 uM after 30 mins by Michaelis-Menten equation in presence of 1 uM ATP. The method in brief:
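Lineweaver–Burk kinetics on human recombinant GSK-3β. GS-2 substrate was varied from 12.5 to 100 μM against inhibitor at 0.5–2.5 μM, with ATP held at 1 μM. Luminescent kinase read-out. Each point is the mean of two experiments, each run in duplicate.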
Target sequence in this assay (P49841 whole entry, looked up): as above

The target is the same in data set [5]. In words: Inhibition of human recombinant GSK3beta after 30 mins by luminescence assay in presence of ATP.
Target sequence in this assay (P49841 whole entry): as the sequence (P49841 whole entry, looked up) above
Data set [6] is described as follows: Effective permeability across porcine polar brain lipid after 4 hrs by PAMPA. To be noted: pig, PAMPA. On the technique in general: The PAMPA barrier holds no transporters, so it reflects passive diffusion.

As for `OCC/N=c1\nc(-c2ccccc2)n(-c2ccccc2)s1`, in data set [1], the inhibition was over 60%. In addition, the inhibition entry in data set [2] and in [3] was “Active” in each case. The result in the data set with Astrocyte, in the data set with Microglia, in the data set with Cortical neurone and with NSC was Active.
In the case of H-YRRAAVPPSPSLSRHSSPHQAEDEEE-OH, the inhibition entry in [4] was “Active”.
Regarding `Br.c1ccc(-c2n/c(=N\Cc3cccnc3)sn2-c2ccccc2)cc1`, the inhibition in data set [1] was over 60%. Moreover, the inhibition result in data set [2] and in data set [3] was “Active” throughout. In addition, the IC50 in data set [5] worked out at 1300 nM. Further, the outcome with Astrocyte, in the data set with Microglia, with Cortical neurone and in the data set on NSC was Active. Moreover, the Papp at 4 h in data set [6] worked out at 10.7 ×10⁻⁶ cm/s.
Consider `Br.c1ccc(-c2n/c(=N\CCN3CCOCC3)sn2-c2ccccc2)cc1`, for which the inhibition in [1] was over 60%. In addition, the inhibition result in data set [2] and in data set [3] was “Active” each time. The IC50 in data set [5] stood at 900 nM. This compound registered a Papp at 4 h in data set [6] of 7.2 ×10⁻⁶ cm/s.

Broadly, the inhibition is how much of the control response was suppressed. For orientation: IC50 means the midpoint of a concentration-inhibition curve. For orientation: Papp means the rate of passage across a membrane or cell layer, normalised by area and donor concentration. A low value points to poor permeation.
